Data as given in ChEMBL document CHEMBL2163220 (J Med Chem, 2012).
Residue numbers refer to the chain shown, from its start. Active and inactive are the calls of the source. The calls are words filed in the database; no cut-off is given here.

Experiments:
PC-3 [1] = test: Effect on in Maspin expression in human PC3 cells deficient in wild type androgen receptor at 2.5 uM by luciferase reporter gene assay; assay type: functional, cell-based
In short: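 PC-3 cells were transfected with maspin-luc, with or without cotransfected AR. Cells were exposed to DMSO vehicle or compound at 2.5 and 5 μM. Luciferase activity was measured in triplicate.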

[2] = test system: T1, Androgen receptor (Homo sapiens), P10275 [W742C]; test: Antagonist activity at androgen receptor W741C mutant expressed in human PC3 cells assessed as reduction in DHT-induced receptor transactivation at 0.1 to 1 uM by luciferase reporter gene assay; assay type: functional, cell-based; details: PC-3
T1 sequence (whole entry): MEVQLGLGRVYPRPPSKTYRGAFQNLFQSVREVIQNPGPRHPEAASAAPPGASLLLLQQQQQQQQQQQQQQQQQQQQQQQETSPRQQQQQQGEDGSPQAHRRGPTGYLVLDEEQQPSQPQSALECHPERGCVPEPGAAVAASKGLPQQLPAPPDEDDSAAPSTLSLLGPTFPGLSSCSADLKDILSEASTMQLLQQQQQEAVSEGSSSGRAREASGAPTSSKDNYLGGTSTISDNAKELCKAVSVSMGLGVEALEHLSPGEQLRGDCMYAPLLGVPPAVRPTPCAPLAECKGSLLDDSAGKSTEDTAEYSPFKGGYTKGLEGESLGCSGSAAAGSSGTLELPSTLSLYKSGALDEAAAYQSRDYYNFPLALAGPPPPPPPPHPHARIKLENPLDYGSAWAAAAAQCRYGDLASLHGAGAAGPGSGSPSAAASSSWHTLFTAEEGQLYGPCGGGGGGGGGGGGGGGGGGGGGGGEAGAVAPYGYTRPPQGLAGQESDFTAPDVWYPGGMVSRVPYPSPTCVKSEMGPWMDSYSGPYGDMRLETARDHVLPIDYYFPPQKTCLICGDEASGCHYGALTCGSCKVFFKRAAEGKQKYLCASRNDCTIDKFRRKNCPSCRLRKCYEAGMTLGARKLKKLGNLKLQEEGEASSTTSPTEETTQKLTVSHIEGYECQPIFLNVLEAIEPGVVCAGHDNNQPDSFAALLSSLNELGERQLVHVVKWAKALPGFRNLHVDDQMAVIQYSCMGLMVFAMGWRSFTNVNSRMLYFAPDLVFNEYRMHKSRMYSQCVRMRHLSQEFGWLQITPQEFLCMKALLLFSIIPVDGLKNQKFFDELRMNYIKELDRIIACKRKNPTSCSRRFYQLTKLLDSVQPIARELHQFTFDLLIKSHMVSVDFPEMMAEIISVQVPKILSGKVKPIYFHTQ
In short: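 Full-length wild-type or mutant AR plasmid transiently transfected into PC-3 cells with MMTV-luc and Renilla luciferase reporters. Cells treated with DMSO vehicle or compound at 0.1 and 1 μM, alone or with 0.1 nM DHT. Luciferase read as relative luciferase units. Run in triplicate.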

PC-3 [3] = test: Cytotoxicity against human PC3 cells incubated for 72 hrs by MTT assay; assay type: functional, cell-based; details: PC-3, 72 h
In short: (§1)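 MTT assay run across a panel of prostate cancer cell lines.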

CWR22R = test: Cytotoxicity against human 22Rv1 cells incubated for 72 hrs by MTT assay; assay type: functional, cell-based; details: 22Rv1, 72 h; in short: as §1
LNCaP = test: Induction of apoptosis in human LNCAP cells assessed as caspase-3 activation incubated for 24 hrs by Western blotting; assay type: functional, cell-based
In short: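 LNCaP cells in complete medium were exposed to DMSO or compound at 1, 2.5 and 5 μM for 24 h. Western blot measured AR, maspin, caspase-3 activation and PARP cleavage, with β-actin as loading control.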

LNCaP (Homo sapiens) = test: Effect on androgen receptor gene expression in human LNCaP cells at 1 or 2.5 uM incubated for 24 hrs by RT-PCR
[4] = target: T2, Androgen receptor (Homo sapiens) (UniProt P10275); test: Antagonist activity at androgen receptor in human LNCaP cells assessed as increase in Maspin expression incubated for 24 hrs in presence of DHT by RT-PCR
T2 sequence (whole entry): T1 sequence (whole entry) with C742W

- Activity [2]: Active
- Activity [4]: Dose-dependent effect
SMILES: Cc1coc2c1C(=O)C(=O)c1c-2ccc2c1CCCC2(C)C [TANSHINONE IIA]
- Activity (PC-3 [1]): inactive
- IC50 (PC-3 [3]): 3.3 µM
- IC50 (CWR22R): 6.7 µM
- Activity (LNCaP): Dose-dependent effect
- Activity (LNCaP (Homo sapiens)): inactive
